# Assay results published in ChEMBL document CHEMBL3785062, “Preparation and Evaluation of Radiolabeled Antibody Recruiting Small Molecules That Target Prostate-Specific Membrane Antigen for Combined Radiotherapy and Immunotherapy” (J Med Chem, 2016).
# Tests used:
# [1] = Chemical stability in solid state at -10 degC; assay type: physicochemical
# [2] = Drug uptake in gall bladder of human LNCAP cells xenografted NCR nu/nu mouse at 0.19 to 0.36 MBq, iv at 6 hrs; assay type: ADME, organism-based
# How it was run: (§1)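 NCr nu/nu male mice carrying subcutaneous right-flank LNCaP xenografts (2 × 10^6 cells in Matrigel:DPBS), used 4–7 weeks after inoculation. Tail-vein injection of 0.19–0.36 MBq 125I tracer in 0.9% saline. Killed at 1 and 6 h; tissues collected and counted, expressed as %ID/g ± SEM. Group sizes n = 2–3.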
# [3] = Drug uptake in thyroid gland of human LNCAP cells xenografted NCR nu/nu mouse at 0.19 to 0.36 MBq, iv at 1 to 6 hrs; assay type: ADME, organism-based; details: in vivo; how it was run: as §1
# LNCaP [4] = test: Drug internalization in PSMA expressing human LNCAP cells at 10 nM incubated for 2 hrs at 4 degC measured for 10 mins by gamma counting analysis; assay type: ADME, cell-based; details: 0.01 µM
# [5] = Ratio of drug level in tumor to blood in human LNCAP cells xenografted NCR nu/nu mouse at 0.19 to 0.36 MBq, iv at 1 hr; assay type: ADME, organism-based; how it was run: as §1
# [6] = Ratio of drug level in tumor to blood in human LNCAP cells xenografted NCR nu/nu mouse at 0.19 to 0.36 MBq, iv at 6 hrs; assay type: ADME, organism-based; how it was run: as §1
# Tumour [7] = test: Drug uptake in tumor of human LNCAP cells xenografted NCR nu/nu mouse at 0.19 to 0.36 MBq, iv at 6 hrs; assay type: ADME, organism-based, Neoplasm; details: in vivo; how it was run: as §1
# [8] = Stability of compound in saline up to 48 hrs; assay type: physicochemical; details: buffer
# Tumour [9] = test: Drug uptake in tumor of human LNCAP cells xenografted NCR nu/nu mouse at 0.19 to 0.36 MBq, iv at 1 hr; assay type: ADME, organism-based, Neoplasm; details: in vivo; how it was run: as §1
# LNCaP [10] = test: Drug internalization in PSMA expressing human LNCAP cells at 10 nM incubated for 2 hrs at 37 degC measured for 10 mins by gamma counting analysis; assay type: ADME, cell-based; details: 0.01 µM
# [11] = Drug uptake in gall bladder of human LNCAP cells xenografted NCR nu/nu mouse at 0.19 to 0.36 MBq, iv at 1 hr; assay type: ADME, organism-based; details: in vivo; how it was run: as §1
# LNCaP [12] = test: Drug internalization in PSMA expressing human LNCAP cells at 5 nM incubated for 2 hrs at 37 degC measured for 10 mins by gamma counting analysis; assay type: ADME, cell-based; details: 0.005 µM
# LNCaP [13] = test: Drug internalization in PSMA expressing human LNCAP cells at 5 nM incubated for 2 hrs at 4 degC measured for 10 mins by gamma counting analysis; assay type: ADME, cell-based; details: 0.005 µM
# Kidney [14] = test: Drug uptake in kidney of human LNCAP cells xenografted NCR nu/nu mouse at 0.19 to 0.36 MBq, iv at 6 hrs; assay type: ADME, organism-based; details: in vivo; how it was run: as §1
# [15] = Drug uptake in small intestine of human LNCAP cells xenografted NCR nu/nu mouse at 0.19 to 0.36 MBq, iv at 1 hr; assay type: ADME, organism-based; details: in vivo; how it was run: as §1
# Kidney [16] = test: Drug uptake in kidney of human LNCAP cells xenografted NCR nu/nu mouse at 0.19 to 0.36 MBq, iv at 1 hr; assay type: ADME, organism-based; details: in vivo; how it was run: as §1
# [17] = Drug uptake in small intestine of human LNCAP cells xenografted NCR nu/nu mouse at 0.19 to 0.36 MBq, iv at 6 hrs; assay type: ADME, organism-based; details: in vivo; how it was run: as §1
# Blood = test: Drug uptake in blood of human LNCAP cells xenografted NCR nu/nu mouse at 0.19 to 0.36 MBq, iv at 1 hr; assay type: ADME, organism-based; details: in vivo; how it was run: as §1
smiles,measurement,setting,value
O=C(O)CC[C@H](NC(=O)N[C@@H](CCCCNC(=O)Cn1nnc(COCCOCCOCCOCCOCCOCCOCCOCCNc2ccc([N+](=O)[O-])cc2[N+](=O)[O-])c1[125I])C(=O)O)C(=O)O,Stability,[1],3 weeks
same,Drug uptake,"[2]; in vivo, 6 h",Not Active
same,Drug uptake,[3],Active
same,Drug uptake,LNCaP [4],Not Active
same,Kp at 1 h,[5],10
same,Kp at 6 h,[6],3.4
same,Drug uptake,Tumour [7],3.24 % ID/g
same,Stability,[8],Stable
same,Drug uptake,Tumour [9],3.01 % ID/g
same,Drug uptake,LNCaP [10],Active
same,Drug uptake,[11],Active
O=C(O)CC[C@H](NC(=O)N[C@@H](CCCCNC(=O)Cn1cc([125I])nn1)C(=O)O)C(=O)O,Drug uptake,LNCaP [12],Active
same,Drug uptake,LNCaP [13],Not Active
O=C(O)CC[C@H](NC(=O)N[C@@H](CCCCNC(=O)Cn1nnc([125I])c1CNc1ccc([N+](=O)[O-])cc1[N+](=O)[O-])C(=O)O)C(=O)O,Drug uptake,Kidney [14],66.46 % ID/g
same,tissue uptake at 6 h,"[2]; NCR nu/nu, gall bladder, read-out: Drug uptake",7.89 %ID/g
same,Drug uptake,[15],47.37 % ID/g
same,Drug uptake,Kidney [16],68.35 % ID/g
same,Kp at 1 h,[5],35
same,Kp at 6 h,[6],59
same,Drug uptake,[17],2.18 % ID/g
same,Drug uptake,Tumour [7],9.8 % ID/g
same,Drug uptake,Blood,0.36 % ID/g
same,Drug uptake,Tumour [9],12.21 % ID/g
same,Drug uptake,[11],92.46 % ID/g
